In assay [1] the target is T1, Delta-type opioid receptor (Mus musculus, UniProt P32300). Description: In vitro agonist activity for Opioid receptor delta 1 was determined in a mouse vas deferens assay. It counts as functional, tissue-based.
Another assay concerns the target Mu-type opioid receptor (Mus musculus, UniProt P42866). The assay can be described thus: Binding affinity against Opioid receptor mu 1 using [3H][D-Ala2, MePhe4, Gly-ol5]-enkephalin as radioligand. In a few lines: (§1)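 Whole-brain (minus cerebellum) membranes from male CD-1 mice in 50 mM Tris-HCl pH 7.4, preincubated 45 min at 37 °C. μ labelled with 0.7 nM [3H]DAMGO, κ with 1.2 nM [3H]U69593 (PEI-presoaked filters); 50 min at 25 °C in triplicate; nonspecific with 10 μM naloxone. IC50 by nonlinear regression, Ki by Cheng–Prusoff; mean ± SEM, n=3 unless stated.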

Assay [2] concerns the target T1, Delta-type opioid receptor. The assay can be described thus: In vitro antagonist activity against Opioid receptor delta 1 in the presence of 30 nM naltrindole, in a mouse vas deferens assay. It counts as functional, tissue-based.
Assay [3] relates to Mus musculus. The assay can be described thus: Antinociceptive activity in mouse abdominal constriction test after intracerebroventricular administration. It counts as functional, Abdomen. In a few lines:
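Male Swiss mice (20-35 g); drug given icv by needle through the skull 1.5 mm right of bregma on the coronal suture (3.5 mm protrusion), 5 min before ip phenyl-p-benzoquinone (2 mg/kg, 10 mL/kg, at 37 °C).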

The target in assay [4] is Kappa-type opioid receptor (Mus musculus, UniProt P33534). The assay can be described thus: Binding affinity against Opioid receptor kappa 1 using [3H]-U-69,593 as radioligand. In a few lines: as §1
Assay [5] concerns the target T1, Delta-type opioid receptor. Description: Binding affinity against Opioid receptor delta 1 using [3H][D-Ala2, D-Leu5]-enkephalin as radioligand.
For assay [6], the species on record is Mus musculus. The assay can be described thus: Selectivity ratio of the affinity for kappa and delta opioid receptors (Ki kappa/Ki delta). In a few lines: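 Ratios of Ki values: δ Ki from [3H]DADLE (1 nM) on NG108-15 membranes; μ Ki from [3H]DAMGO (0.7 nM) and κ Ki from [3H]U69593 (1.2 nM) on mouse brain membranes; all 25 °C competition assays with Ki derived by Cheng–Prusoff.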

For assay [7], the target named is T1, Delta-type opioid receptor. Description: Inv itro antagonist activity against Opioid receptor delta 1 in the presence of 30 nM naltrindole, in a mouse vas deferens assay. Format: functional, tissue-based. In a few lines:
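Isolated vasa deferentia from CD-1 mice (25–35 g) held in Mg2+-free Krebs buffer, oxygenated with 95% O2/5% CO2, at 37 °C. Electrical field stimulation: 50 ms trains of 2 ms pulses at 50 Hz, 60–70 V maximal, trains at 0.1 Hz. Agonist concentration–response curves built cumulatively in the presence of 30 nM naltrindole.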

The record followed here is ChEMBL document CHEMBL1130172, “Discovery of a novel class of substituted pyrrolooctahydroisoquinolines as potent and selective delta opioid agonists, based on an extension of the message-address concept” (J Med Chem, 1997).

T1 sequence (P32300 whole entry): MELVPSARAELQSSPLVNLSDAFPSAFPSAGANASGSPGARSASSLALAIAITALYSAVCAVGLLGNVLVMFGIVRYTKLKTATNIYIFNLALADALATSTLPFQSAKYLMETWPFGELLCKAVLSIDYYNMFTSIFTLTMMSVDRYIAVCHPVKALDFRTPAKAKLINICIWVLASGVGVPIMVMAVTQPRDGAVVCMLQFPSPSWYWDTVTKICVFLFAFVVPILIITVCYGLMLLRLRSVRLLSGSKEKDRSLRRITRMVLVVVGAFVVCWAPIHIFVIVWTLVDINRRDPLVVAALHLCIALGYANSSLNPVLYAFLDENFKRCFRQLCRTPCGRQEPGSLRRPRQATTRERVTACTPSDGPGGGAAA
Sequence of Mu-type opioid receptor (P42866 whole entry): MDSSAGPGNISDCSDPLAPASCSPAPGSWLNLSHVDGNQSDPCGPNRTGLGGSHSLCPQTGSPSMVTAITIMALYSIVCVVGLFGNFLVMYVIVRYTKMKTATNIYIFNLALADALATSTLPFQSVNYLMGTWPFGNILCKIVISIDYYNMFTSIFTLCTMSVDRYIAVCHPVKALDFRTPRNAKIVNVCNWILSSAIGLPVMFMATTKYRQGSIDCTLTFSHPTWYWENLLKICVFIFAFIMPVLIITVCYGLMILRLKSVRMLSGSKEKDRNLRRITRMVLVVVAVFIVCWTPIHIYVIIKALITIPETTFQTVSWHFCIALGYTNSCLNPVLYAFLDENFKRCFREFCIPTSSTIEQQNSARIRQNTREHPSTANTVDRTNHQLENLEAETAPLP
Sequence of Kappa-type opioid receptor (P33534 whole entry): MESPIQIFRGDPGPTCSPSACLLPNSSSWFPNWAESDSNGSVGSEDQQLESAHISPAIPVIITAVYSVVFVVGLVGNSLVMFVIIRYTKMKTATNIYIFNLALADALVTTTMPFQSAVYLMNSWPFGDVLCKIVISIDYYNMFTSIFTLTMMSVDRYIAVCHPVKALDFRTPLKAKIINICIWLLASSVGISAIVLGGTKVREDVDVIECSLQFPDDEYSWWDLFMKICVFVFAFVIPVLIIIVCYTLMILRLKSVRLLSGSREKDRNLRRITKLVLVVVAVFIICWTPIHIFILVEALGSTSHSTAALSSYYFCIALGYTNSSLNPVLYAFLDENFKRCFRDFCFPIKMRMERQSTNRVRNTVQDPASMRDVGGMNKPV

`CCN1CC[C@]2(c3cccc(O)c3)Cc3[nH]c(C(=O)N(CC)CC)c(C)c3C[C@H]2C1` (racemic) [listing 1 of 2 here]: the values for the half-inhibitory concentration (IC50) in assay [1] and in assay [2] were 34 nM and 330 nM, respectively. The Ki – broadly, the equilibrium dissociation constant of an inhibitor or competing ligand from its target – was 407 nM on Mu-type opioid receptor, 1300 nM in assay [4] and 1.9 nM in assay [5]. Moreover, the ED50 with Mus musculus [3] is recorded as 1.6 ug mouse-1.

Consider `CCN1CC[C@]2(c3cccc(O)c3)Cc3[nH]c4ccccc4c3C[C@H]2C1` (racemic) [listing 1 of 2 here], for which the results for the Ki (on Mu-type opioid receptor; in assay [4]; in assay [5]) were 2090 nM, 334 nM and 7.1 nM, respectively.

As to `CCN(CC)C(=O)c1[nH]c2c(c1C)C[C@H]1CN(C)CC[C@]1(c1cccc(O)c1)C2` (racemic), in the assay listed under Mus musculus [6], the Selectivity ratio was 240. Further, the Ki on Mu-type opioid receptor was 93 nM; in assay [4] it was 500 nM; in assay [5], 2.1 nM.

In the case of `CCN(CC)C(=O)c1[nH]c2c(c1C)C[C@H]1CN(CC3CC3)CC[C@]1(c1cccc(O)c1)C2` (racemic), in the assay listed under Mus musculus [6], the Selectivity ratio worked out at 37. In addition, the Ki turned out to be 14.1 nM on Mu-type opioid receptor, 63.1 nM in assay [4] and 1.7 nM in assay [5].

Consider `CCN1CC[C@]2(c3cccc(O)c3)Cc3[nH]c(C(=O)N(CC)CC)c(C)c3C[C@H]2C1` (racemic) [listing 2 of 2 here], for which the Selectivity ratio in the assay listed under Mus musculus [6] was determined as 690.

For `CCN1CC[C@]2(c3cccc(O)c3)Cc3[nH]c4ccccc4c3C[C@H]2C1` (racemic) [listing 2 of 2 here], the Selectivity ratio in the assay filed under Mus musculus [6] worked out at 50.

Regarding `CCN1CC[C@]2(c3cccc(O)c3)Cc3[nH]c4ccccc4c3C[C@H]2C1` (stereo in doubt; (+)-3) [listing 1 of 2 here], the results for the Ki (on Mu-type opioid receptor; in assay [4]; in assay [5]) were 2620 nM, 771 nM and 2.2 nM, respectively.

Turning to `CCN1CC[C@]2(c3cccc(O)c3)Cc3[nH]c4ccccc4c3C[C@H]2C1` (stereo in doubt; (+)-3) [listing 2 of 2 here], the Selectivity ratio in the assay listed under Mus musculus [6] was 350.

As for `CCN1CC[C@]2(c3cccc(O)c3)Cc3[nH]c(C(=O)N(CC)CC)c(C)c3C[C@H]2C1` (stereo in doubt; (+)-5b) [listing 1 of 2 here], the values for the inhibition constant Ki (on Mu-type opioid receptor; in assay [4]; in assay [5]) were more than 5000 nM, 6000 nM and 3540 nM, respectively.

Take `CCN1CC[C@]2(c3cccc(O)c3)Cc3[nH]c(C(=O)N(CC)CC)c(C)c3C[C@H]2C1` (stereo in doubt; (+)-5b) [listing 2 of 2 here]: the Selectivity ratio in the assay filed under Mus musculus [6] amounted to 2.

As for `CCN1CC[C@]2(c3cccc(O)c3)Cc3[nH]c4ccccc4c3C[C@H]2C1` (stereo in doubt; (-)-3) [listing 1 of 2 here], the inhibition constant Ki on Mu-type opioid receptor worked out at 1630 nM; in assay [4], 167 nM; in assay [5], 1970 nM.

As for `CCN1CC[C@]2(c3cccc(O)c3)Cc3[nH]c4ccccc4c3C[C@H]2C1` (stereo in doubt; (-)-3) [listing 2 of 2 here], the Selectivity ratio in the assay filed under Mus musculus [6] was found to be 0.1.

Take `CCN1CC[C@]2(c3cccc(O)c3)Cc3[nH]c(C(=O)N(CC)CC)c(C)c3C[C@H]2C1` (stereo in doubt; (-)-5b) [listing 1 of 2 here]: the 50% inhibitory concentration (IC50) (as a rule, the point on the concentration scale where inhibition reaches its midpoint) was found to be 26 nM in assay [1] and 462 nM in assay [7]. Moreover, the inhibition constant Ki on Mu-type opioid receptor came out at 129 nM; in assay [4], 1340 nM; in assay [5], 0.9 nM.

For `CCN1CC[C@]2(c3cccc(O)c3)Cc3[nH]c(C(=O)N(CC)CC)c(C)c3C[C@H]2C1` (stereo in doubt; (-)-5b) [listing 2 of 2 here], in the assay listed under Mus musculus [6], the Selectivity ratio was determined as 1480.

For the compound `Oc1ccc2c3c1O[C@H]1c4[nH]c5ccccc5c4C[C@@]4(O)[C@@H](C2)N(CC2CC2)CC[C@]314` [NALTRINDOLE], in the assay filed under Mus musculus [6], the Selectivity ratio is 20. Besides, the inhibition constant (Ki) turned out to be 15 nM on Mu-type opioid receptor, 9.5 nM in assay [4] and 0.5 nM in assay [5].

With `CN1CC[C@]23c4c5ccc(O)c4O[C@H]2c2[nH]c4ccccc4c2C[C@@]3(O)[C@H]1C5` [OXYMORPHINDOLE], in the assay listed under Mus musculus [6], the Selectivity ratio amounted to 90. Moreover, the values for the inhibition constant (Ki) (at Mu-type opioid receptor; in assay [4]; in assay [5]) were 661 nM, 77 nM and 0.8 nM, respectively.

Turning to `C=CCN1C[C@H](C)N([C@H](c2ccc(C(=O)N(CC)CC)cc2)c2cccc(OC)c2)C[C@H]1C` [SNC-80], the figures for the Ki (at Mu-type opioid receptor; in assay [4]) were 1300 nM and 1350 nM, respectively.
